Source: ChEMBL document CHEMBL3621153, “Structure-Based Design of GNE-495, a Potent and Selective MAP4K4 Inhibitor with Efficacy in Retinal Angiogenesis” (ACS Med Chem Lett, 2015)
Activity calls are given as the source filed them. The calls are words filed in the database; no cut-off is given here.

What was measured:
HUVEC = experiment: Anti-angiogenesis activity in HUVEC assessed as inhibition of cell migration; format: functional, cell-based; conditions: Homo sapiens
[1] = molecular target: T1, Mitogen-activated protein kinase kinase kinase kinase 4 (Homo sapiens, UniProt O95819); experiment: Inhibition of MAP4K4 (unknown origin) by Z'LYTE assay
T1 sequence (O95819 whole entry): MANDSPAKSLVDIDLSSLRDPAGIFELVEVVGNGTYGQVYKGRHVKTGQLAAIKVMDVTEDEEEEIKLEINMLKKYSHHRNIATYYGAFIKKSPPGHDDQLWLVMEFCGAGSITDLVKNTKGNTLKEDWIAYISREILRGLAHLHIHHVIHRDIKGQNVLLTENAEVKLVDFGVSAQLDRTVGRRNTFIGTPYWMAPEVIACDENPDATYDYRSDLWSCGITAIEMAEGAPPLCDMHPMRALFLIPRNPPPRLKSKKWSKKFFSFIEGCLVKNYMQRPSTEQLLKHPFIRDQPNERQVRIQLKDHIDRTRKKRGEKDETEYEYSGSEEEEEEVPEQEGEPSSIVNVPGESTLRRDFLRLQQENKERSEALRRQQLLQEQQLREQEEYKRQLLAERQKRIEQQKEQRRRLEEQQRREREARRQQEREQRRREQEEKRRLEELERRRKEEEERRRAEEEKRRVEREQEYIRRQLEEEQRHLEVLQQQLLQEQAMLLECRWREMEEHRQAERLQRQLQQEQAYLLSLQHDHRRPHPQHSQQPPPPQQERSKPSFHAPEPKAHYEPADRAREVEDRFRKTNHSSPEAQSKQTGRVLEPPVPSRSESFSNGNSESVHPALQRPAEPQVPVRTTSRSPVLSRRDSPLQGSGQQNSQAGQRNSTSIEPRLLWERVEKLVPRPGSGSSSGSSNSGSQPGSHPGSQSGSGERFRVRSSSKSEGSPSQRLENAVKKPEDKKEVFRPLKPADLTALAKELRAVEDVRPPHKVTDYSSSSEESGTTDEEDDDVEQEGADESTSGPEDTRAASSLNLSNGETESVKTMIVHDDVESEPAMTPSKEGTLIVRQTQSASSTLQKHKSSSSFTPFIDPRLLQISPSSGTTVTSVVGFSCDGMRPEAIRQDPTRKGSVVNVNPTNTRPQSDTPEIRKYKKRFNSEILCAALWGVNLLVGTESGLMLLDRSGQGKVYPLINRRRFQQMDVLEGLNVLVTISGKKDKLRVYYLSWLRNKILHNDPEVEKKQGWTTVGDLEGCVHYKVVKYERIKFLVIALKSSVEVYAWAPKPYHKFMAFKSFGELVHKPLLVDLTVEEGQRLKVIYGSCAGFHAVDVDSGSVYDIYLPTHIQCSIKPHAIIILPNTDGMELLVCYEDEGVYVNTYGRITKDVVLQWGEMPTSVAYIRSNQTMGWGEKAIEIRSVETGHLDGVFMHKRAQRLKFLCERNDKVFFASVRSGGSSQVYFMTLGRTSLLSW

[2] = Efflux ratio in MDCK cells at 10 uM incubated over 60 mins; format: ADME, cell-based, Canis lupus familiaris; conditions: dog
Method in brief: (§1)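 MDCK cells exposed to test compound at 10 μM over 60 min. Apparent permeability (Papp) measured. Efflux ratio derived from apical–basolateral versus basolateral–apical flux rates.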

[3] = Clearance in mouse liver microsomes assessed as compound remaining incubated for 1 hr by LC-MS/MS method; format: ADME
[4] = Clearance in human liver microsomes assessed as compound remaining incubated for 1 hr by LC-MS/MS method; format: ADME
[5] = Apparent permeability in MDCK cells at 10 uM incubated over 60 mins; format: ADME, cell-based, Canis lupus familiaris; conditions: dog; method in brief: as §1
[6] = Clearance in rat liver microsomes assessed as compound remaining incubated for 1 hr by LC-MS/MS method; format: ADME
Method in brief: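 Compounds incubated with rat liver microsomes for 1 h; percent parent remaining quantified by LC–MS/MS.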

[7] = molecular target: T1, Mitogen-activated protein kinase kinase kinase kinase 4; experiment: Inhibition of MAP4K4 (unknown origin) by LC3K method
Method in brief: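 Kinase activity read on a Caliper LabChip 3000 platform, with IC50 values derived from that read-out.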

[8] = Ratio of drug level in brain to plasma in rat administered as cassette dosing; format: ADME, organism-based; conditions: read-out: BPR
Method in brief: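 Brain-to-plasma ratio determined in rats after IV cassette dosing.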

[9] = Tmax in mouse at 5 mg/kg, po; format: ADME, organism-based; conditions: in vivo
Method in brief: (§2)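 Oral dose of 5 mg/kg given as a suspension in 0.5% (w/v) methylcellulose/0.2% (w/v) Tween 80 in sterile water, in mouse, rat or dog. Three animals per group; means reported. Bioavailability derived against a 1 mg/kg IV bolus.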

Mus musculus [10] = experiment: Volume of distribution in mouse at 5 mg/kg, po; format: ADME, organism-based; conditions: in vivo
[11] = Clearance in mouse at 1 mg/kg, iv; format: ADME, organism-based; conditions: in vivo
Method in brief: (§3)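 Single IV bolus of 1 mg/kg given as a solution in 10% EtOH, 30% PEG400, 60% 50 mM citrate, pH 3.0, in mouse, rat or dog. Three animals per group; mean values reported.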

[12] = Half life in rat at 1 mg/kg, iv; format: ADME, organism-based; conditions: in vivo; method in brief: as §3
Rattus norvegicus = experiment: Volume of distribution in rat at 5 mg/kg, po; format: ADME, organism-based; conditions: in vivo
[13] = Half life in dog at 1 mg/kg, iv; format: ADME, organism-based, Canis lupus familiaris; conditions: in vivo; method in brief: as §3
[14] = Oral bioavailability in mouse at 5 mg/kg; format: ADME, organism-based; conditions: in vivo; method in brief: as §2
[15] = Tmax in dog at 5 mg/kg, po; format: ADME, organism-based, Canis lupus familiaris; conditions: in vivo; method in brief: as §2
Canis familiaris [16] = experiment: Volume of distribution in dog at 5 mg/kg, po; format: ADME, organism-based, Canis lupus familiaris; conditions: in vivo
Mus musculus [17] = experiment: Drug level in neonatal mouse pups assessed as time duration for sustained drug exposure at 25 and 50 mg/kg, ip; format: ADME, organism-based; conditions: in vivo
Method in brief: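 Neonatal mouse pups given 25 or 50 mg/kg intraperitoneally. Plasma exposure followed over 24 h post-dose.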

[18] = Half life in mouse at 1 mg/kg, iv; format: ADME, organism-based; conditions: in vivo; method in brief: as §3
[19] = Oral bioavailability in rat at 5 mg/kg; format: ADME, organism-based; conditions: in vivo; method in brief: as §2
Brain = experiment: Free drug concentration in mouse brain; format: ADME, tissue-based; conditions: in vivo
Method in brief: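 Unbound drug concentration in brain measured in mice at the 1 h time point of the cross-species PK study.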

[20] = AUC (infinity) in rat at 5 mg/kg, po; format: ADME, organism-based; parameters: dose 5 mg/kg, time infinity, route oral; conditions: in vivo
[21] = Cmax in rat at 5 mg/kg, po; format: ADME, organism-based; parameters: dose 5 mg/kg, route oral; conditions: in vivo; method in brief: as §2
[22] = Cmax in rat at 1 mg/kg, iv; format: ADME, organism-based; parameters: dose 1 mg/kg, route intravenous; conditions: in vivo; method in brief: as §3
[23] = Protein binding in rat plasma; format: ADME, cell-free; conditions: read-out: PPB (converted)
[24] = Protein binding in mouse plasma; format: ADME, cell-free; conditions: read-out: PPB (converted)
Mus musculus [25] = experiment: Anti-angiogenesis activity in neonatal mouse pups assessed as induction of abnormal retinal vascular morphology at 100 mg/kg, ip dosed daily form P1 to P6 days by isolectin -B4 staining
[26] = Cmax in dog at 1 mg/kg, iv; format: ADME, organism-based, Canis lupus familiaris; parameters: dose 1 mg/kg, route intravenous; conditions: in vivo; method in brief: as §3
[27] = Tmax in rat at 5 mg/kg, po; format: ADME, organism-based; conditions: in vivo; method in brief: as §2
[28] = Cmax in mouse at 1 mg/kg, iv; format: ADME, organism-based; parameters: dose 1 mg/kg, route intravenous; conditions: in vivo; method in brief: as §3
Canis familiaris [29] = experiment: AUC (infinity) in dog at 5 mg/kg, po; format: ADME, organism-based, Canis lupus familiaris; parameters: dose 5 mg/kg, time infinity, route oral; conditions: in vivo
[30] = Cmax in mouse at 5 mg/kg, po; format: ADME, organism-based; parameters: dose 5 mg/kg, route oral; conditions: in vivo; method in brief: as §2
Canis familiaris [31] = experiment: Oral bioavailability in dog at 5 mg/kg; format: ADME, organism-based, Canis lupus familiaris; conditions: in vivo; method in brief: as §2
Mus musculus [32] = experiment: Anti-angiogenesis activity in neonatal mouse pups assessed as delay in retinal vascular outgrowth dosed intraperitoneally daily form P1 to P5 days by isolectin -B4 staining; format: functional, organism-based
Method in brief: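 Newborn mice dosed IP daily with vehicle or 100 mg/kg from P1 to P5. Retinas flat-mounted at P6 and stained with isolectin-B4. Avascular area normalized to total retina, one value per retina. Mann–Whitney unpaired test.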

[33] = Cmax in dog at 5 mg/kg, po; format: ADME, organism-based, Canis lupus familiaris; parameters: dose 5 mg/kg, route oral; conditions: in vivo; method in brief: as §2
[34] = AUC (infinity) in mouse at 5 mg/kg, po; format: ADME, organism-based; parameters: dose 5 mg/kg, time infinity, route oral; conditions: in vivo
[35] = Clearance in rat at 1 mg/kg, iv; format: ADME, organism-based; conditions: in vivo; method in brief: as §3

Work on `Nc1ncc(C(=O)NC2CC2)c2ccc(-c3cccc(F)c3)nc12` yielded an IC50 (HUVEC) of 99 nM, an IC50 [1] of 1.4 nM and an efflux ratio at 1 h, 10 µM [2] of 0.74. The CLhep predicted [3] was 78 mL/min/kg, the CLhep predicted [4] was 16 mL/min/kg and the Papp at 1 h, 10 µM [5] was 3.4 ×10⁻⁶ cm/s.

Work on `NC(=O)c1cnc(N)c2cc(-c3cccc(F)c3)ccc12` yielded a CLhep predicted [6] of 40 mL/min/kg and an IC50 [1] of 18 nM.

With `Nc1ncc(C(=O)NC2CNC2)c2ccc(-c3cccc(F)c3)cc12` the CLhep predicted [6] was 10.7 mL/min/kg.

`Nc1ncc(C(=O)N[C@H]2C[C@@H](O)C2)c2ccc(-c3cccc(F)c3)nc12` showed an IC50 (HUVEC) of 215 nM, an IC50 [1] of 3.7 nM and an efflux ratio at 1 h, 10 µM [2] of 0.83. For the same molecule, the CLhep predicted [3] was 61 mL/min/kg, the CLhep predicted [4] was 6 mL/min/kg and the Papp at 1 h, 10 µM [5] was 10.1 ×10⁻⁶ cm/s.

In the case of `CNC(=O)N1CC(NC(=O)c2cnc(N)c3cc(-c4cccc(F)c4)ccc23)C1`, the CLhep predicted [6] is reported as 12.7 mL/min/kg.

`CC(=O)N1CC(NC(=O)c2cnc(N)c3cc(-c4cccc(F)c4)ccc23)C1` showed a CLhep predicted [6] of 9 mL/min/kg and an IC50 [1] of 32 nM.

With `Nc1ncc(C(=O)NC2CC2)c2ccc(-c3cccc(F)c3)cc12` the CLhep predicted [6] was 28 mL/min/kg and the IC50 [7] was 16 nM.

`Nc1ncc(C(=O)NC2CC(O)C2)c2ccc(-c3cccc(F)c3)cc12` (mixture of isomers) showed a CLhep predicted [6] of 14.9 mL/min/kg, an IC50 [1] of 41 nM and a Kp [8] of 0.02.

`CCC(=O)N1CC(NC(=O)c2cnc(N)c3nc(-c4cccc(F)c4)ccc23)C1` showed an IC50 (HUVEC) of 79 nM, an IC50 [1] of 3.5 nM and a CLhep predicted [3] of 28 mL/min/kg. The CLhep predicted [4] was 5 mL/min/kg.

`CNC(=O)N1CC(NC(=O)c2cnc(N)c3nc(-c4cccc(F)c4)ccc23)C1` gave an IC50 (HUVEC) of 196 nM, an efflux ratio at 1 h, 10 µM [2] of 1.1 and a CLhep predicted [3] of 32 mL/min/kg. For the same molecule, the CLhep predicted [4] was 9 mL/min/kg and the Papp at 1 h, 10 µM [5] was 2.4 ×10⁻⁶ cm/s.

With `Nc1ncc(C(=O)NC2CN(C(=O)C3CC3)C2)c2ccc(-c3cccc(F)c3)nc12` the Tmax [9] was 1 h, the Vd (Mus musculus [10]) was 1.6 L/kg and the clearance [11] was 19 mL/min/kg. The IC50 (HUVEC) was 57 nM, the half-life [12] was 3.4 h and the IC50 [1] was 3.7 nM. The Vd (Rattus norvegicus) was 1.2 L/kg, the half-life [13] was 1.8 h and the bioavailability [14] was 47%. For the same molecule, the Tmax [15] was 1.7 h, the Vd (Canis familiaris [16]) was 1.1 L/kg and the Time (Mus musculus [17]) was > 24 h. The efflux ratio at 1 h, 10 µM [2] was 2.3, the half-life [18] was 1.5 h and the bioavailability [19] was 40%. For the same molecule, the CLhep predicted [3] was 13 mL/min/kg, the “Drug uptake(free)” value (Brain) was 0.008 µM and the AUC(0-inf) [20] was 12 µM·h. It also gave a Cmax [21] of 1500 nM, a Cmax [22] of 4000 nM and a fraction unbound [23] of 0.022. The fraction unbound [24] was 0.056, the Activity (Mus musculus [25]) was “Active” and the Cmax [26] was 3900 nM. For the same molecule, the CLhep predicted [4] was 7 mL/min/kg, the Tmax [27] was 4 h and the Cmax [28] was 2700 nM. For the same molecule, the AUC (Canis familiaris [29]) was 21 µM·h, the Papp at 1 h, 10 µM [5] was 7.3 ×10⁻⁶ cm/s and the Cmax [30] was 1400 nM. The F (Canis familiaris [31]) was 37%, the Activity (Mus musculus [32]) was “Active” and the Cmax [33] was 1200 nM. It also gave an AUC(0-inf) [34] of 5.3 µM·h and a clearance [35] of 7.5 mL/min/kg.

In the case of `N#CCNC(=O)c1cnc(N)c2cc(-c3cccc(F)c3)ccc12`, the CLhep predicted [6] is reported as 23 mL/min/kg, the IC50 [1] is reported as 46 nM and the Kp [8] is reported as 0.12.

Molecule `Nc1ncnc2ccc(-c3cccc(F)c3)cc12` has a CLhep predicted [6] of 47.5 mL/min/kg.
